In ChEMBL document CHEMBL4007439, “Design, Synthesis, and Evaluation of a Novel Series of Oxadiazine Gamma Secretase Modulators for Familial Alzheimer's Disease” (J Med Chem, 2017):
Activity calls are given as the source filed them. No cut-off for these calls is given here.

What was measured:
[1] = Unbound intrinsic clearance in rat hepatocytes; type: ADME, cell-based, Hepatocyte
[2] = Modulation of gamma-secretase in human H4 cells expressing human APP751 assessed as inhibition of amyloid beta 42 production incubated overnight by sandwich ELISA; type: cell-based; details: Homo sapiens
Summary of the method: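 Aβ42 EC50 in H4 cells overexpressing WT human APP751; each value is the average of n > 2 assays, each run in duplicate.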

Mus musculus = assay: Reduction in amyloid beta 42 levels in mouse brain at 30 mg/kg, po measured at 6 hrs post dose by ELISA; type: functional
Summary of the method: (§1)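 Single oral dose of 30 mg/kg; brain (mouse, rat) and rat CSF Aβ42 and Aβ37 measured 6 h post-dose, expressed relative to vehicle; total and free brain drug levels and brain:plasma ratio taken at the same time.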

[3] = Ratio of drug level in brain to plasma in mouse at 30 mg/kg, po measured at 6 hrs post dose; type: ADME, organism-based; details: read-out: BPR; summary of the method: as §1
Brain = assay: Unbound drug level in mouse brain at 30 mg/kg, po measured at 6 hrs post dose; type: ADME, organism-based; details: in vivo; summary of the method: as §1
[4] = Total drug level in mouse brain at 30 mg/kg, po measured at 6 hrs post dose; type: ADME, organism-based; details: read-out: Drug uptake; summary of the method: as §1

SMILES | CL free [1] | EC50 [2] | Activity (Mus musculus) | further results
COc1nc(C2=NOC[C@H](COc3ccc(F)cc3C)N2)ccc1-n1cnc(C)c1 | 1906 mL/min/kg | 51 nM |  | 
COc1nc(C2=NOC[C@@H]3[C@H](Oc4ccc(F)cc4C)CCCN23)ccc1-c1ccnc(C)c1 |  | 240 nM |  | 
COc1nc(C2=NOC[C@@H]3[C@H](Oc4ccc(F)cc4C)CCCN23)ccc1-n1cnc(C)c1 |  | 197 nM |  | 
COc1cc(C2=NOC[C@@H](COc3ccc(F)cc3C)N2)ccc1-c1ccnc(C)c1 |  | 6450 nM | inactive | 
COc1cc(C2=NOC[C@H](COc3ccc(Cl)cc3C(F)(F)F)N2)ccc1-c1ccnc(C)c1 |  | 249 nM | inactive | 
COc1nc(C2=NOC[C@H](c3cc4ccccc4s3)N2)ccc1-n1cnc(C)c1 | 430 mL/min/kg | 8 nM |  | Kp at 6 h [3]: 2.8; Drug uptake(free) (Brain): 76 nM; concentration at 6 h [4]: 30.2 µM; inhibition in vivo at 30 mg/kg (Mus musculus): 34%
